Data taken from ChEMBL document CHEMBL5030505, “Assessment of NR4A Ligands That Directly Bind and Modulate the Orphan Nuclear Receptor Nurr1” (J Med Chem, 2020).
Calls of active or inactive are those of the source. The rule behind the calls is not given here.

Legend:
Format in all cases: cell-based
[1] = target: Nuclear receptor subfamily 4 group A member 2 (Homo sapiens) (UniProt P43354); test: Modulation of full length human Nurr1 expressed in SKNBE(2) cells co-transfected with RXRalpha and luciferase reporter plasmid harboring NurRE response element assessed as decrease in luciferase activity at 12.5 to 50 uM incubated for 18 hrs by luciferase reporter gene assay; details: SKNBE2, filed as modulator, dose 12.5-50 µM
Chain of Nuclear receptor subfamily 4 group A member 2 (Homo sapiens) (P43354 whole entry): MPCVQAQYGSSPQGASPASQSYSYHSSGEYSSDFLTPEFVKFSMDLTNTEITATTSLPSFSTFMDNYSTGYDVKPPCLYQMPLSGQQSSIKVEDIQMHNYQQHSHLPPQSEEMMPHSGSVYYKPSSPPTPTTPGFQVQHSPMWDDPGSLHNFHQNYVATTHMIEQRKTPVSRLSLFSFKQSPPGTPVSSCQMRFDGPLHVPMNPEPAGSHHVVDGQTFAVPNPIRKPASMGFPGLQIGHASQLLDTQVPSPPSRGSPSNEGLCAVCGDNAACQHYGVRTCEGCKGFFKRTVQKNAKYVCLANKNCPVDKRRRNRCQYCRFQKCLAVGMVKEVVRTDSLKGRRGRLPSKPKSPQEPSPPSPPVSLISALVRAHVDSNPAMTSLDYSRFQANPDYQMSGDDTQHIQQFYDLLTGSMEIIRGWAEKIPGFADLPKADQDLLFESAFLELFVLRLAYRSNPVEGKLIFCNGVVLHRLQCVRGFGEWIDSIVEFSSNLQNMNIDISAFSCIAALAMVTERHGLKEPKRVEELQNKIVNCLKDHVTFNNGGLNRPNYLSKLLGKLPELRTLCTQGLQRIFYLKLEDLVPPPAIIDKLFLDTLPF
In short: (§1)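 SK-N-BE(2)-C cells were kept in 1:1 EMEM/F12 with 10% FBS at 37°C and 5% CO2. They were cotransfected with full-length Nurr1 (1 μg), full-length RXRα (1 μg) and 3xNBRE- or 3xNurRE-luc reporter (6 μg) for 18 h, replated at 10,000 cells/well for 4 h, and then treated with ligand or vehicle in quadruplicate for 18 h. The readout was luciferase luminescence as fold over vehicle, reported as mean ± s.e.m. (n=4) from 2 independent experiments, one-way ANOVA.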

[2] = target: Nuclear receptor subfamily 4 group A member 2 (Homo sapiens) (UniProt P43354); test: Modulation of full length human Nurr1 expressed in HEK293T cells co-transfected with RXRalpha and luciferase reporter plasmid harboring NBRE response element assessed as increase in luciferase activity at 12.5 to 50 uM incubated for 18 hrs by luciferase reporter gene assay; details: filed as modulator, dose 12.5-50 µM
In short: (§2)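 Full-length Nurr1 plasmid, alone (2 μg) or 1 μg plus full-length RXRα (1 μg), cotransfected with 3xNBRE- or 3xNurRE-luciferase reporter (6 μg) using Lipofectamine 2000, 18 h. Cells replated at 10,000/well for 4 h. Four ligand concentrations, or vehicle (water, ethanol or DMSO), added in quadruplicate for 18 h. Luciferase read. Fold change vs vehicle, mean ± s.e.m., one-way ANOVA vs vehicle.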

[3] = target: Nuclear receptor subfamily 4 group A member 2 (Homo sapiens) (UniProt P43354); test: Modulation of full length human Nurr1 expressed in SKNBE(2) cells co-transfected with luciferase reporter plasmid harboring NBRE response element assessed as decrease in luciferase activity at 12.5 to 50 uM incubated for 18 hrs by luciferase reporter gene assay; details: SKNBE2, filed as modulator, dose 12.5-50 µM
In short: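 Transfection of SK-N-BE(2)-C cells (1:1 EMEM/F12, 10% FBS, 37°C, 5% CO2) used full-length Nurr1 alone (2 μg, no RXRα) with 3xNBRE- or 3xNurRE-luciferase reporter (6 μg) for 18 h. Cells were replated at 10,000/well for 4 h, then exposed to ligand or vehicle in quadruplicate for 18 h. Luminescence was expressed as fold over vehicle, as mean ± s.e.m. (n=4) from 2 independent experiments, one-way ANOVA against vehicle.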

[4] = system: HEK-293T; test: Cytotoxicity in human HEK293T cells assessed as reduction in cell viability at 12.5 to 50 uM incubated for 18 hrs by Cell Titer-Glo assay; details: dose 12.5-50 µM
In short: (§3)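 Cells seeded at 1.5 million per 10-cm dish. Next day they were replated at 10,000 cells/well and rested 4 h. Ligand or vehicle (water, ethanol or DMSO, by ligand) was added in dose-response format in quadruplicate. After 18 h, viability was read by CellTiter-Glo luminescence. Data are mean ± s.e.m., generally representative of 2 independent experiments. One-way ANOVA versus vehicle.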

[5] = target: Nuclear receptor subfamily 4 group A member 2 (Homo sapiens) (UniProt P43354); test: Modulation of full length human Nurr1 expressed in HEK293T cells co-transfected with RXRalpha and luciferase reporter plasmid harboring NurRE response element assessed as decrease in luciferase activity at 12.5 to 50 uM incubated for 18 hrs by luciferase reporter gene assay; details: filed as modulator, dose 12.5-50 µM; in short: as §2
[6] = target: Nuclear receptor subfamily 4 group A member 2 (Homo sapiens) (UniProt P43354); test: Modulation of full length human Nurr1 expressed in PC12 cells co-transfected with luciferase reporter plasmid harboring NBRE response element at 12.5 to 50 uM incubated for 18 hrs by luciferase reporter gene assay; details: PC-12, dose 12.5-50 µM
In short: (§4)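 Here PC12 cells (FK-12 medium, 15% horse serum, 2.5% FBS, 37°C, 5% CO2) received full-length Nurr1 (2 μg) without RXRα, plus 3xNBRE- or 3xNurRE-luciferase reporter (6 μg), for 18 h. Cells were replated at 10,000/well for 4 h, then treated with ligand or vehicle in quadruplicate for 18 h. Luciferase luminescence was normalized to vehicle-treated cells. Results are mean ± s.e.m. (n=4) from 2 independent experiments, with one-way ANOVA against vehicle.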

[7] = target: Nuclear receptor subfamily 4 group A member 2 (Homo sapiens) (UniProt P43354); test: Modulation of full length human Nurr1 expressed in HEK293T cells co-transfected with RXRalpha and luciferase reporter plasmid harboring NBRE response element assessed as decrease in luciferase activity at 12.5 to 50 uM incubated for 18 hrs by luciferase reporter gene assay; details: filed as modulator, dose 12.5-50 µM; in short: as §2
[8] = system: PC-12; test: Cytotoxicity in rat PC-12 cells assessed as reduction in cell viability at 12.5 to 50 uM incubated for 18 hrs by Cell Titer-Glo assay; details: pc-12, 18 h, dose 12.5-50 µM; in short: as §3
[9] = target: Nuclear receptor subfamily 4 group A member 2 (Homo sapiens) (UniProt P43354); test: Modulation of full length human Nurr1 expressed in HEK293T cells co-transfected with luciferase reporter plasmid harboring NurRE response element assessed as decrease in luciferase activity at 12.5 to 50 uM incubated for 18 hrs by luciferase reporter gene assay; details: filed as modulator, dose 12.5-50 µM; in short: as §2
[10] = target: Nuclear receptor subfamily 4 group A member 2 (Homo sapiens) (UniProt P43354); test: Modulation of full length human Nurr1 expressed in PC12 cells co-transfected with luciferase reporter plasmid harboring NurRE response element at 12.5 to 50 uM incubated for 18 hrs by luciferase reporter gene assay; details: PC-12, dose 12.5-50 µM; in short: as §4
[11] = target: Nuclear receptor subfamily 4 group A member 2 (Homo sapiens) (UniProt P43354); test: Modulation of full length human Nurr1 expressed in PC12 cells co-transfected with RXRalpha and luciferase reporter plasmid harboring NurRE response element at 12.5 to 50 uM incubated for 18 hrs by luciferase reporter gene assay; details: PC-12, dose 12.5-50 µM
In short: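 PC12 cells were grown at 37°C and 5% CO2 in […] medium with 15% horse serum and 2.5% FBS. They were transfected with full-length Nurr1 (1 μg) plus full-length RXRα (1 μg) and 3xNBRE- or 3xNurRE-luciferase reporter (6 μg) for 18 h, then replated at 10,000 cells/well for 4 h. Ligand or vehicle (water, ethanol or DMSO) was added in quadruplicate for 18 h. Luminescence was read as fold change over vehicle. Results are mean ± s.e.m., n=4, from 2 independent experiments, analysed by one-way ANOVA against vehicle.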

[12] = target: Nuclear receptor subfamily 4 group A member 2 (Homo sapiens) (UniProt P43354); test: Modulation of full length human Nurr1 expressed in SKNBE(2) cells co-transfected with RXRalpha and luciferase reporter plasmid harboring NBRE response element assessed as increase in luciferase activity at 12.5 to 50 uM incubated for 18 hrs by luciferase reporter gene assay; details: SKNBE2, filed as modulator, dose 12.5-50 µM; in short: as §1
[13] = system: SK-N-BE(2); test: Cytotoxicity in human SKNBE2 cells assessed as reduction in cell viability at 12.5 to 50 uM incubated for 18 hrs by Cell Titer-Glo assay; details: dose 12.5-50 µM; in short: as §3
[14] = target: Nuclear receptor subfamily 4 group A member 2 (Homo sapiens) (UniProt P43354); test: Modulation of full length human Nurr1 expressed in SKNBE(2) cells co-transfected with RXRalpha and luciferase reporter plasmid harboring NBRE response element assessed as decrease in luciferase activity at 12.5 to 50 uM incubated for 18 hrs by luciferase reporter gene assay; details: SKNBE2, filed as modulator, dose 12.5-50 µM; in short: as §1
[15] = system: SKNBE2; test: Modulation of Gal4-fused VP16 expressed in SKNBE(2) cells co-transfected with UAS repoter gene assessed as decrease in luciferase activity at 12.5 to 50 uM incubated for 18 hrs by luciferase reporter gene assay; details: Human alphaherpesvirus 2, filed as modulator, dose 12.5-50 µM
In short: (§5)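 Cells in 10-cm dishes were transfected with Gal4-VP16 expression plasmid (2 μg) plus 5xUAS-luciferase reporter (2 μg) for 18 h. They were replated at 10,000 cells/well for 4 h, then given ligand or vehicle (water, ethanol or DMSO) in quadruplicate for 18 h. Luciferase was read with Britelite Plus. Fold change is versus vehicle-treated cells, with one-way ANOVA versus vehicle.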

[16] = system: PC-12; test: Modulation of Gal4-fused VP16 expressed in PC12 cells co-transfected with UAS repoter gene assessed as decrease in luciferase activity at 12.5 to 50 uM incubated for 18 hrs by luciferase reporter gene assay; details: Human alphaherpesvirus 2, filed as modulator, dose 12.5-50 µM; in short: as §5
[17] = target: Nuclear receptor subfamily 4 group A member 2 (Homo sapiens) (UniProt P43354); test: Modulation of full length human Nurr1 expressed in SKNBE(2) cells co-transfected with luciferase reporter plasmid harboring NurRE response element assessed as decrease in luciferase activity at 12.5 to 50 uM incubated for 18 hrs by luciferase reporter gene assay; details: SKNBE2, filed as modulator, dose 12.5-50 µM
[18] = system: HEK293T; test: Modulation of Gal4-fused VP16 expressed in HEK293T cells co-transfected with UAS repoter gene assessed as decrease in luciferase activity at 12.5 to 50 uM incubated for 18 hrs by luciferase reporter gene assay; details: Human alphaherpesvirus 2, filed as modulator, dose 12.5-50 µM; in short: as §5
[19] = target: Nuclear receptor subfamily 4 group A member 2 (Homo sapiens) (UniProt P43354); test: Modulation of full length human Nurr1 expressed in HEK293T cells co-transfected with luciferase reporter plasmid harboring NBRE response element assessed as decrease in luciferase activity at 12.5 to 50 uM incubated for 18 hrs by luciferase reporter gene assay; details: filed as modulator, dose 12.5-50 µM; in short: as §2

- Activity [1]: Active
- Activity [2]: Active
- Activity [3]: Active
- Activity [5]: Active
- Activity [6]: inactive
- Activity [7]: Active
- Activity [9]: Active
- Activity [10]: inactive
- Activity [11]: inactive
- Activity [12]: Active
- Activity [14]: Active
- Activity [17]: Active
- Activity [19]: Active
SMILES: Clc1ccc(C(c2c[nH]c3ccccc23)c2c[nH]c3ccccc23)cc1
- Activity [4]: Toxic
- Activity [8]: Toxic
- Activity [13]: Toxic
- Activity [15]: Active
- Activity [16]: Active
- Activity [18]: Active
